“Also recorded” adds a separate entry of the source. *1 amine or outer side, *2 acyl side, *3 side chain or, on linkers, in order; H or OH if unused. Where a SMILES comes first, the peptide text is derived from it. Side-chain parts run from the residue outwards. [ ]: non-standard residue; d: D form. The star is where a group is joined. Ethylenediamine = C(CN[*:2])N[*:1]; Hyp = O=C(O)[C@@H]1C[C@@H](O)CN1; Phg = N[C@H](C(=O)O)c1ccccc1; CO = O=C([*:1])[*:2]; Bn = c1ccc(C*)cc1
Key:
[1] = tested on: patients with advanced carcinoid syndrome refractory to octreotide LAR; conditions: pasireotide LAR 60 mg vs octreotide LAR 30 mg; cited from earlier work
[2] = Pasireotide plasma concentrations; type: in vivo; conditions: human, im
[3] = tested on: patients with advanced NETs; assay: MTD/dose-limiting toxicity; type: in vivo, human; conditions: 80 and 120 mg; first two treatment cycles
How it was run: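 Dose escalation in cohorts of 3–6 patients, starting at 80 mg IM every 28 days. Later doses were chosen in 20 mg multiples by a two-parameter Bayesian logistic regression model with overdose control. Intra-patient escalation was not allowed; de-escalation was permitted. DLT window was the first two 28-day cycles. Evaluable patients had two injections with sufficient safety evaluation, or a DLT. MTD was defined as the highest dose with expected DLT in ≤33%.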

[4] = tested on: patients with advanced NETs; assay: AEs regardless of study drug relationship; type: in vivo, human
How it was run: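 Open-label, multicentre phase I in adults with advanced, well- or moderately differentiated NETs progressing within the prior 12 months; HbA1c >7.0% excluded. Test compound given as long-acting IM injection every 28 days. Safety set was everyone receiving at least one dose, grouped by first dose received. AEs coded by MedDRA 18.0; laboratory abnormalities graded by CTCAE 3.0.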

[5] = tested on: patients with advanced NETs; assay: Bradycardia; type: in vivo, human; conditions: for Odds ratio [95% CI] of bradycardia (HR <40 bpm) for a 1.5-fold increase in pasireotide concentration: logistic regression, not statistically significant
How it was run: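 HR recorded by 24-hour Holter on Cycle 1 Day 1 and Cycle 2 Day 1 in all patients. Bradycardia, defined as minimum HR <40 bpm, was analysed by pooling vital signs, 12-lead ECG and Holter data. Post hoc review covered dose-escalation cohorts plus the 120 mg expansion cohort. Dosing was IM every 28 days.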

Compound | Tumor control rate at month 6 [1] | Cmax ([2]; 80 mg) | Cmax ([2]; 120 mg) | Protocol-defined dose-limiting toxicities (DLTs) [3] | AEs of any grade, patients ([4]; 80 mg) | AEs, Total ([4]; 80 mg i.m./28 days (n=13), Grade 3/4) | AEs, Total ([4]; 80 mg i.m./28 days (n=13), all grade) | AEs of any grade, patients ([4]; 120 mg) | AEs, Total ([4]; 120 mg i.m./28 days (n=16), Grade 3/4) | AEs, Total ([4]; 120 mg i.m./28 days (n=16), all grade) | AEs, Total ([4]; all patients, 80 or 120 mg (N=29), Grade 3/4) | AEs, Total ([4]; all patients, 80 or 120 mg (N=29), all grade) | Incidence of bradycardia (HR <40 bpm) ([5]; 120 mg (5/16), Holter assessment, post hoc) | Odds ratio [95% CI] of bradycardia (HR <40 bpm) for a 1.5-fold increase in pasireotide concentration ([5]; day time (6 am through 10 pm)) | Odds ratio [95% CI] of bradycardia (HR <40 bpm) for a 1.5-fold increase in pasireotide concentration ([5]; night time (10 pm through 6 am))
octreotide [octreotide LAR] | 46.2% |  |  |  |  |  |  |  |  |  |  |  |  |  | 
NCCCC[C@@H]1NC(=O)[C@@H](Cc2c[nH]c3ccccc23)NC(=O)[C@H](c2ccccc2)NC(=O)[C@@H]2C[C@@H](OC(=O)NCCN)CN2C(=O)[C@H](Cc2ccccc2)NC(=O)[C@H](Cc2ccc(OCc3ccccc3)cc2)NC1=O [Pasireotide LAR, pasireotide] (cyclo([Hyp]([CO-Ethylenediamine])[Phg][dW]KY(Bn)F)) |  | 13.7 ± 11.5 ng/mL | 23.2 ± 31.4 ng/mL | No protocol-defined dose-limiting toxicities; also recorded: no protocol-defined DLTs | 92% | 9 (69.2) n (%) | 12 (92.3) n (%) | 100% | 11 (68.8) n (%) | 16 (100) n (%) | 20 (69.0) n (%) | 28 (96.6) n (%) | 31% | 1.67 [0.38–7.34] | 2.02 [0.49–8.29]

Reference: publication PMC5499931 (OncoTargets and therapy, 2017)
